Active and inactive are the calls of the source. The calls are words filed in the database; no cut-off is given here.

Usually logP stands for the decadic logarithm of the partition coefficient of the neutral form, usually between octanol and water. The pKa is the negative logarithm of the acid dissociation constant.

The test system of data set [1] is Mus musculus. Nature of the data set: percentage change in plasma glucose concentration of drug treated mice relative to vehicle controls at 20 mg/kg (once daily perorally x 4) in groups of db/db mice; NA = not active. In kind it is functional, organism-based. Further details: dose 20 mg/kg. In a few lines: (§1)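 Male C57BL/KsJ db/db mice (2-7 months, 35-60 g), 4 h fasted baseline tail blood on day 1; extremes excluded, randomized into groups (N = 4-6) of equal mean glucose. Dosed po as suspension in 2% Tween 80/saline on afternoons of days 1-3 (fed) and day 4 after 3 h fast. Plasma glucose (Abbott VP analyzer) 2 and 4 h post-dose, mean versus day-1 baseline; ANOVA with one-sided Dunnett's test against vehicle.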

For data set [2], the system named is Mus musculus. Description: percentage change in plasma glucose concentration of drug treated mice relative to vehicle controls at 100 mg/kg (once daily perorally x 4) in groups of db/db mice compared to vehicle control. It is filed as functional. To be noted: route oral. The method in brief:
as §1

Data set [3] concerns Mus musculus. Nature of the data set: percentage change in plasma glucose concentration of drug treated mice relative to vehicle controls at 20 mg/kg (once daily perorally x 4) in groups of db/db mice compared to vehicle control. In kind it is functional. To be noted: route oral. The method in brief:
as §1

In data set [4] the test system is Mus musculus. Description: Percentage change in plasma glucose concentration of drug treated mice relative to vehicle controls at 100 mg/kg (once daily perorally x 4) in groups of db/db mice; NA = not active. In kind it is functional, organism-based. The arrangement: dose 100 mg/kg. In a few lines:
as §1

Data set [5] deals with Mus musculus. Nature of the data set: percentage change in plasma glucose concentration of drug treated mice relative to vehicle controls at 100 mg/kg (once daily perorally x 4) in groups of db/db mice; NA= not active. Further details: dose 100 mg/kg. It is filed as functional, organism-based. The method in brief:
as §1

In data set [6] the test system is Mus musculus. Nature of the data set: percentage change in plasma glucose concentration of drug treated mice relative to vehicle controls at 20 mg/kg (once daily perorally x 4) in groups of db/db mice; Not active. Further details: dose 20 mg/kg. In kind it is functional, organism-based. The method in brief:
as §1

In data set [7] the test system is Mus musculus. Nature of the data set: percentage change in plasma glucose concentration of drug treated mice relative to vehicle controls at 5 mg/kg (once daily perorally x 4) in groups of db/db mice. In kind it is functional. The note with it: route oral. In a few lines:
as §1

Data set [8] relates to Mus musculus. Description: percentage change in plasma glucose concentration of drug treated mice relative to vehicle controls at 27 mg/kg (once daily perorally x 4) in groups of db/db mice; NA = not active. Further details: dose 27 mg/kg. In kind it is functional, organism-based. In a few lines: as §1
For data set [9], the system named is Mus musculus. Nature of the data set: percentage change in plasma glucose concentration of drug treated mice relative to vehicle controls at 5 mg/kg (once daily perorally x 4) in groups of db/db mice; not active, generally less than -15% change. In kind it is functional, organism-based. The arrangement: dose 5 mg/kg. In a few lines: as §1
Data set [10] can be described thus: Partition coefficient (logP). It is filed as physicochemical. To be noted: octanol/water. The method in brief:
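Manual shake-flask octanol/aqueous partition. Buffer was 0.01 M K2HPO4 at pH 7.4. Sample was shaken 1 min, equilibrated 4 h, and phases separated and centrifuged. Each phase was quantified by reverse-phase C18 HPLC (acetonitrile/0.01 M […] pH 3.5, 214 nm). Average of at least two runs.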

Data set [11] is described as follows: Dissociation constant measured by potentiometric titration (in duplicate) in 1:1 dioxane-water using a Fisher accumet pH meter model 630 and a Perkin-Elmer chart recorder model 56. In kind it is physicochemical. The method in brief: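 Apparent pKa from potentiometric titration with 0.1 N NaOH in dioxane–water (1:1). Sample concentration 0.2 mM, solvent 30 mL, 25 °C, titrant flow 0.17 mL/min. Value is the average of two runs. The system was conditioned and checked in duplicate against piperazine, allantoin, barbituric acid and ciglitazone standards.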

The test system of data set [12] is Mus musculus. Nature of the data set: percentage change in plasma glucose concentration of drug treated mice relative to vehicle controls at 100 mg/kg (once daily perorally x 4) in groups of db/db mice. In kind it is functional. To be noted: route oral. The method in brief: as §1
For data set [13], the system named is Mus musculus. Description: percentage change in plasma glucose concentration of drug treated mice relative to vehicle controls at 73 mg/kg (once daily perorally x 4) in groups of db/db mice compared to vehicle control. To be noted: route oral. It is filed as functional. In a few lines:
as §1

The test system of data set [14] is Mus musculus. Nature of the data set: percentage change in plasma glucose concentration of drug treated mice relative to vehicle controls at 100 mg/kg (once daily perorally x 4) in groups of db/db mice; Not active. In kind it is functional, organism-based. The arrangement: dose 100 mg/kg. The method in brief: as §1
In data set [15] the test system is Mus musculus. Description: Percentage change in plasma glucose concentration of drug treated mice relative to vehicle controls at 20 mg/kg (once daily perorally x 4) in groups of db/db mice; NA = not active.
Data set [16] concerns Mus musculus. Nature of the data set: percentage change in plasma glucose concentration of drug treated mice relative to vehicle controls at 53 mg/kg (once daily perorally x 4) in groups of db/db mice; NA = not active. Further details: dose 53 mg/kg. In kind it is functional, organism-based. The method in brief:
as §1

Data set [17] concerns Mus musculus. Nature of the data set: percentage change in plasma glucose concentration of drug treated mice relative to vehicle controls at 20 mg/kg (once daily perorally x 4) in groups of db/db mice. It is filed as functional. To be noted: route oral. In a few lines:
as §1

In the case of `Cc1c(Cc2ccc3ccccc3c2)n[nH]c1O`, the Change entry in the data set on Mus musculus [1] is “inactive”.

In the case of `Cc1n[nH]c(O)c1Cc1ccc2ccccc2c1`, the Change is -42% in the data set with Mus musculus [2] and -31% in the data set on Mus musculus [3].

Turning to `Oc1[nH]nc(C(F)(F)F)c1Cc1ccc2c(c1)OCO2`, the Change in the data set on Mus musculus [3] is reported as -38%.

Consider `COC(=O)c1cc(-c2ccc3ccccc3c2)[nH]n1`, for which the Change entry in the data set on Mus musculus [4] is “inactive”.

For the compound `C[n+]1nn(Cc2ccccc2)c([O-])c1Cc1ccc2ccccc2c1`, the Change result in the data set with Mus musculus [5] was “inactive”.

Regarding `O=C(O)C(=O)/C=C(\O)c1ccc2ccccc2c1`, the Change with Mus musculus [2] is given as -28%.

Take `Oc1[nH]nc(C(F)(F)F)c1Cc1ccc2sccc2c1`: the Change in the data set on Mus musculus [3] is listed as -29%.

With `O=[N+]([O-])c1ccc(-c2n[nH]c(O)c2Cc2ccc3ccccc3c2)cc1`, the Change entry in the data set on Mus musculus [4] is “inactive”.

As for `Oc1[nH]nc2c1CCc1sccc1-2`, the Change result in the data set with Mus musculus [4] is “inactive”.

As for `Oc1c(Cc2ccc3ccccc3c2)nnn1Cc1ccccc1`, the Change entry in the data set on Mus musculus [4] was “inactive”.

In the case of `Cc1n[nH]c(O)c1Cc1cccc2ccccc12`, the Change entry with Mus musculus [1] was “inactive”.

With `Oc1n[nH]nc1Cc1ccc2ccccc2c1`, the Change result in the data set on Mus musculus [4] is “inactive”.

With `Oc1[nH]nc(C(F)(F)C(F)(F)C(F)(F)F)c1Cc1ccc2ccccc2c1`, in the data set with Mus musculus [5], the Change result was “inactive”.

With `Oc1onc(-c2ccccc2)c1Cc1ccc2ccccc2c1`, the Change entry with Mus musculus [4] is “inactive”.

In the case of `COCc1noc(O)c1Cc1ccc2ccccc2c1`, in the data set with Mus musculus [4], the Change entry is “inactive”.

As to `Oc1[nH]nc(C(F)(F)F)c1Cc1ccc2c(Br)cccc2c1`, the Change in the data set on Mus musculus [3] was -22%.

With `Oc1cc(Cc2ccc3ccccc3c2)n[nH]1`, in the data set on Mus musculus [4], the Change result is “inactive”.

For the compound `Cc1o[nH]c(=O)c1Cc1ccc2ccccc2c1Br`, the Change entry with Mus musculus [1] is “inactive”.

As for `O=C1NC(=O)C(Cc2ccc3ccccc3c2)=C1O`, the Change result in the data set on Mus musculus [6] is “inactive”.

Take `Oc1[nH]nc(C(F)(F)C(F)(F)F)c1Cc1ccc2ccccc2c1`: the Change result with Mus musculus [4] was “inactive”.

For the compound `Cc1o[nH]c(=O)c1Cc1ccccc1`, the Change result in the data set with Mus musculus [4] was “inactive”.

`O=C(O)c1cc(-c2ccc3ccccc3c2)[nH]n1`: the Change result in the data set on Mus musculus [4] is “inactive”.

`CCCc1o[nH]c(=O)c1Cc1ccc2ccccc2c1`: the Change result in the data set with Mus musculus [1] is “inactive”.

Turning to `Oc1[nH]nc(C(F)(F)F)c1Cc1ccc2ccccc2c1`, in the data set with Mus musculus [7], the Change is recorded as -16%.

Take `Oc1cc(CSc2nc3ccccc3s2)no1`: the Change entry with Mus musculus [4] was “inactive”.

For the compound `Cc1n[nH]c(O)c1CSc1nc2ccccc2[nH]1`, in the data set on Mus musculus [5], the Change result is “inactive”.

On to `Oc1[nH]nc(-c2ccccc2)c1Cc1ccc2ccccc2c1`, for which the Change result with Mus musculus [4] is “inactive”.

Take `Oc1[nH]nc(C(F)(F)F)c1Cc1ccc2c(c1)CCC(Cc1ccccc1)O2` (stereo not given): the Change entry in the data set with Mus musculus [4] was “inactive”.

With `Oc1[nH]nc(C(F)(F)F)c1Cc1ccc2nccnc2c1`, in the data set with Mus musculus [3], the Change is listed as -27%.

Consider `Cc1onc(O)c1Cc1ccc2ccccc2c1`, for which the Change is -48% with Mus musculus [2] and -25% in the data set on Mus musculus [3].

Turning to `CCc1o[nH]c(=O)c1Cc1ccc2ccccc2c1`, the Change entry in the data set with Mus musculus [1] is “inactive”.

For the compound `Oc1[nH]ncc1Cc1ccc2ccccc2c1`, in the data set with Mus musculus [8], the Change result is “inactive”.

On to `CC(C)c1n[nH]c(O)c1Cc1ccc2ccccc2c1`, for which the Change with Mus musculus [2] is -30.4%.

`CCc1n[nH]c(O)c1Cc1ccc2ccccc2c1`: the Change was -32% in the data set with Mus musculus [3] and “Not significant” with Mus musculus [9].

For `Cc1n[nH]c(O)c1Cc1ccccc1`, the Change result with Mus musculus [4] is “inactive”.

In data set [10], `CC1(COc2ccc(CC3SC(=O)NC3=O)cc2)CCCCC1` (stereo not given) [CIGLITAZONE] returned a logP of 3.61. For the same compound, the pKa in data set [11] came to 7.8. In addition, the Change with Mus musculus [2] was -28%.

Turning to `Cc1noc(O)c1Cc1ccc2ccccc2c1Br`, the Change entry in the data set with Mus musculus [1] is “inactive”.

On to `COC(=O)C(=O)/C=C(\O)c1ccc2ccccc2c1`, for which, in the data set with Mus musculus [2], the Change is given as -37%.

On to `Cn1nnc(O)c1Cc1ccc2ccccc2c1`, for which the log partition coefficient (logP) in data set [10] (read-out: logP) came out at 2.12. This compound also displayed a pKa in data set [11] of 9.11. The Change result in the data set with Mus musculus [1] is “inactive”.

As for `Oc1cc(CSc2ccc3ccccc3c2)no1`, the Change result with Mus musculus [4] was “inactive”.

With `NNc1n[nH]c(O)c1Cc1ccc2ccccc2c1`, the Change result with Mus musculus [4] was “inactive”.

For the compound `c1ccc2cc(Cc3nnn[nH]3)ccc2c1`, the lipophilicity (logP) in [10] (read-out: logP) was 0.72. The same compound came in with a pKa in data set [11] of 5.77. The Change result with Mus musculus [6] is “inactive”.

For the compound `Cc1[nH]oc(=O)c1Cc1ccc2ccccc2c1`, the Change in the data set with Mus musculus [12] is reported as -17%.

Regarding `Nc1n[nH]c(O)c1Cc1ccc2ccccc2c1`, the Change with Mus musculus [13] is given as -27%.

Regarding `O=C(O)CCc1ccc2ccccc2c1`, the log partition coefficient (logP) in data set [10] (read-out: logP) is 1.09. For the same compound, the pKa in data set [11] was 6.52. Moreover, the Change entry with Mus musculus [14] is “inactive”.

In the case of `Cc1c(Cc2ccc3ccccc3c2)o[nH]c1=O`, the Change entry in the data set on Mus musculus [4] was “inactive”.

Regarding `COCc1n[nH]c(O)c1Cc1ccc2ccccc2c1`, the Change in the data set with Mus musculus [2] was -39%. The Change result with Mus musculus [1] is “inactive”.

Turning to `Oc1n[nH]c(O)c1Cc1ccc2ccccc2c1`, the Change result in the data set on Mus musculus [4] is “inactive”.

As for `Cc1n[nH]c(O)c1Cc1ccc2c(c1)OCCO2`, in the data set with Mus musculus [3], the Change is listed as -21%.

With `Oc1cc(CSc2nc3ccccc3s2)n[nH]1`, the Change result in the data set on Mus musculus [4] is “inactive”.

For the compound `Cc1c(O)nnn1Cc1ccc2ccccc2c1`, the Change result in the data set with Mus musculus [4] was “inactive”.

As to `Oc1nnnn1Cc1ccc2ccccc2c1`, in the data set on Mus musculus [4], the Change result is “inactive”.

Take `Oc1cc(C23CC4CC(CC(C4)C2)C3)n[nH]1`: the Change result with Mus musculus [15] is “inactive”.

`Cc1n[nH]c(O)c1Cc1nc2ccccc2o1`: in the data set with Mus musculus [16], the Change result is “inactive”.

On to `Cc1n[nH]c(O)c1Cc1ccc2ccccc2c1Br`, for which the Change in the data set with Mus musculus [17] is reported as -20%.

In the case of `Oc1[nH]nc2c1CCc1ccccc1-2`, the Change result in the data set on Mus musculus [4] is “inactive”.

As for `Oc1[nH]nc(C(F)(F)F)c1Cc1ccccc1`, the Change in the data set on Mus musculus [2] is reported as -33%; with Mus musculus [17] it was -18%.

The values are drawn from ChEMBL document CHEMBL1128240, “Studies on new acidic azoles as glucose-lowering agents in obese, diabetic db/db mice” (J Med Chem, 1995).
